According to publication PMC8969127 (Molecular Pharmacology, 2022):
Like-named read-outs stand apart in the source and are kept apart here.

Molecular target: CatSper (Homo sapiens, UniProt Q7RTX7+Q86XQ3+Q8NEC5+Q96P56)
Test: Human sperm calcium influx assay, activation
Assay type: cell-based
Details: for Emax: read-out: Emax, %, Steroid Alone; for Emax, %, Steroid Alone: percent of response to saturating PROG (3 µM); for fold less potent than PROG (calcium influx): relative to PROG; for fold lower activity than the corresponding pregnanolones (10–11): hydroxylation of the 21 position
In short: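 Semen from healthy donors was liquefied at 37 °C, washed twice in low pH/low K+ buffer (pH 6.7, 0.2 mM CaCl2), then loaded with 10 µM Fluo-4-AM plus 1 mM probenecid, 30 min, room temperature, dark. On FLIPR, buffer was added first, then openers 2 min later. Fluorescence was read for 7 min at 2-s intervals. EC50 came from 8-point, 3-fold dilutions in duplicate, peak height, four-parameter fit. Emax is relative to 3 µM progesterone. Activators were retested with 30 µM mibefradil.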

[1] = pEC50, calcium influx, Steroid Alone, human sperm, mean ±SD

Structure (SMILES) | EC50 [1] [nM] | Emax [%] | pEC50, calcium influx, Steroid Alone (human sperm, mean ±SD) | Emax, %, Steroid Alone [%] | fold less potent than PROG (calcium influx) | other results
CCCCC[C@H](O)/C=C/[C@H]1[C@H](O)CC(=O)[C@@H]1CCCCCCC(=O)O [compound 2, prostaglandin E1] | 3.98 | 101 | – | – | – | –
CC(=O)[C@H]1CC[C@H]2[C@@H]3CC[C@H]4C[C@H](O)CC[C@]4(C)[C@H]3CC[C@]12C [compound 10, 3α,5α-pregnanolone] | – | – | 6.56 ± 0.21 | 85 | – | –
CC(=O)[C@H]1CC[C@H]2[C@@H]3CC[C@@H]4C[C@H](O)CC[C@]4(C)[C@H]3CC[C@]12C [compound 11, 3α,5β-pregnanolone] | – | – | 6.26 ± 0.25 | 102 | – | –
CC(=O)[C@H]1CC[C@H]2[C@@H]3CC[C@H]4C[C@@H](O)CC[C@]4(C)[C@H]3CC[C@]12C [compound 12, 3β,5α-pregnanolone] | – | – | 7.16 ± 0.11 | 99 | – | –
CC(=O)[C@H]1CC[C@H]2[C@@H]3CC[C@@H]4C[C@@H](O)CC[C@]4(C)[C@H]3CC[C@]12C [compound 13, 3β,5β-pregnanolone] | – | – | 6.89 ± 0.20 | 92 | – | –
CC(=O)[C@H]1CC[C@H]2[C@@H]3CC[C@H]4CC(=O)CC[C@]4(C)[C@H]3CC[C@]12C [compound 14, 5α-dihydroprogesterone] | – | – | 6.99 ± 0.05 | 87 | ~30 fold | –
CC(=O)[C@H]1CC[C@H]2[C@@H]3CC[C@H]4CC(=O)CC[C@]4(C)[C@H]3CC[C@]12C [compound 15, 5β-dihydroprogesterone] | – | – | 6.87 ± 0.17 | 95 | ~30 fold | –
CC(=O)[C@H]1CC[C@H]2[C@@H]3C[C@@H]4O[C@@]45CC(=O)CC[C@]5(C)[C@H]3CC[C@]12C [compound 16, 5α,6α-epoxypregnan-3,20-dione] | 832 | 83 | – | – | – | –
CC(=O)[C@H]1CC[C@H]2[C@@H]3C[C@H]4O[C@]45CC(=O)CC[C@]5(C)[C@H]3CC[C@]12C [compound 17, 5β,6β-epoxypregnan-3,20-dione] | 417 | 84 | – | – | – | –
CC(=O)[C@H]1CC[C@H]2[C@@H]3CCC4=CC(=O)C(C)(C)C[C@]4(C)[C@H]3CC[C@]12C [compound 18, 2,2-dimethylprogesterone] | – | – | 6.31 ± 0.16 | 99 | 135 fold | –
CC(=O)[C@H]1CC[C@H]2[C@@H]3C[C@@H](C)C4=CC(=O)CC[C@]4(C)[C@H]3CC[C@]12C [compound 19, 6β-methylprogesterone] | – | – | 6.58 ± 0.12 | 90 | – | –
CC(=O)[C@H]1CC[C@H]2[C@@H]3C[C@H](C)C4=CC(=O)CC[C@]4(C)[C@H]3CC[C@]12C [compound 20, 6α-methylprogesterone] | – | – | 6.16 ± 0.14 | 96 | 190 fold | –
CC(=O)[C@H]1CC[C@H]2[C@@H]3C[C@@H](O)C4=CC(=O)CC[C@]4(C)[C@H]3CC[C@]12C [compound 21, 6β-hydroxyprogesterone] | – | – | 6.91 ± 0.10 | 116 | – | –
CC(=O)[C@H]1CC[C@H]2[C@@H]3C[C@@H](C)[C@@]4(O)CC(=O)CC[C@]4(C)[C@H]3CC[C@]12C [compound 22, 5α-hydroxy-6β-methylpregnan-3,20-dione] | 5010 | 95 | – | – | – | –
CC(=O)[C@H]1CC[C@H]2[C@@H]3CCC4=CC(=O)CC[C@]4(C)[C@H]3[C@@H](O)C[C@]12C [compound 23, 11β-hydroxyprogesterone] | 18.6 | 90 | – | – | 5 fold | –
CC(=O)[C@H]1CC[C@H]2[C@@H]3CCC4=CC(=O)CC[C@]4(C)[C@H]3[C@H](O)C[C@]12C [compound 24, 11α-hydroxyprogesterone] | – | – | 6.90 ± 0.08 | 100 | 35 fold | –
CC(=O)C1(O)CCC2C3CCC4=CC(=O)CCC4(C)C3CCC21C (stereo not drawn) [compound 25, 17α-hydroxyprogesterone] | 10.5 | 115 | – | – | threefold | –

Structure (SMILES) | EC50 [1] [nM] | Emax [%] | pEC50, calcium influx, Steroid Alone (human sperm, mean ±SD) | Emax, %, Steroid Alone [%] | fold less potent than PROG (calcium influx) | other results
C[C@]12CC[C@@H](O)C[C@H]1CC[C@@H]1[C@@H]2CC[C@]2(C)[C@@H](C(=O)CO)CC[C@@H]12 [compound 26, 3α,5β-THDOC] | – | – | 5.80 ± 0.26 | 100 | ≥ 240 fold | fold lower activity than the corresponding pregnanolones (10–11): threefold
C[C@]12CC[C@@H](O)C[C@@H]1CC[C@@H]1[C@@H]2CC[C@]2(C)[C@@H](C(=O)CO)CC[C@@H]12 [compound 27, 3α,5α-THDOC] | – | – | 6.05 ± 0.21 | 96 | ≥ 240 fold | fold lower activity than the corresponding pregnanolones (10–11): threefold
CC(=O)[C@H]1[C@H](O)C[C@H]2[C@@H]3CCC4=CC(=O)CC[C@]4(C)[C@H]3CC[C@@]21C [compound 28, 16α-hydroxyprogesterone] | – | – | 6.77 ± 0.18 | 106 | 46 fold | –
CC(=O)O[C@]1(C(C)=O)CC[C@H]2[C@@H]3CCC4=CC(=O)CC[C@]4(C)[C@H]3CC[C@@]21C [compound 29, 17α-acetoxyprogesterone] | – | – | – | 31 | – | –
CC(=O)[C@@]1(O)CC[C@H]2[C@@H]3C[C@H](C)C4=CC(=O)CC[C@]4(C)[C@H]3CC[C@@]21C [compound 30, 17α-hydroxy-6α-methylprogesterone] | – | – | 6.33 ± 0.10 | 96 | – | fold reduction of activity relative to 17α-hydroxyprogesterone (addition of a 6α-methyl group): 47 fold
C[C@]12CCC(=O)C=C1[C@@H]1C[C@@H]1[C@H]1[C@@H]3[C@@H]4C[C@@H]4[C@@]4(CCC(=O)O4)[C@@]3(C)CC[C@@H]12 [compound 31, drospirenone] | 525 | 115 | – | – | – | –
CC(=O)[C@@]1(O)CC[C@H]2[C@@H]3CCC4=CC(=O)CCC4=C3[C@@H](c3ccc(N(C)C)cc3)C[C@@]21C [compound 32, ulipristal] | 3550 | 106 | – | – | – | –
CC#C[C@]1(O)CC[C@H]2[C@@H]3CCC4=CC(=O)CCC4=C3[C@@H](c3ccc(N(C)C)cc3)C[C@@]21C [compound 33, mifepristone (RU-486)] | 4680 | 109 | – | – | – | –
CC(=O)O[C@]1(C(C)=O)CC[C@H]2[C@@H]3CCC4=CC(=O)CCC4=C3[C@@H](c3ccc(N(C)C)cc3)C[C@@]21C [compound 34, ulipristal acetate] | > 10000 | 27 | – | – | – | –
C=C1C[C@H]2[C@@H]3CCC4=CC(=O)CC[C@@H]4[C@H]3CC[C@]2(C)[C@@]1(OC(C)=O)C(C)=O [compound 35, segesterone acetate] | – | – | <5 | 57 | – | –
C[C@]12CC[C@H]3[C@@H](CCC4=CC(=O)CC[C@@]43C)[C@@H]1CC[C@@H]2O [compound 36, testosterone] | – | 114 | – | – | – | EC50: 219 nM
C[C@]12CC[C@@H]3c4ccc(O)cc4CC[C@H]3[C@@H]1CC[C@@H]2O [compound 37, 17β-estradiol] | 295 | 94 | – | – | – | –
C[C@H]1C[C@]2(C)[C@@H](O)CC[C@H]2[C@@H]2CCC3=CC(=O)CC[C@@H]3[C@H]21 [compound 38, 11β-methyl-19-nortestosterone] | – | – | 6.37 ± 0.32 | 85 | – | –
C[C@@H]1CC2=CC(=O)CC[C@@H]2[C@H]2CC[C@]3(C)[C@@H](O)CC[C@H]3[C@@H]21 [compound 39, 7α-methyl-19-nortestosterone] | – | – | 6.25 ± 0.37 | 86 | – | –
C[C@@H]1CC2=CC(=O)CC[C@@H]2[C@@H]2[C@@H]1[C@@H]1CC[C@H](O)[C@@]1(C)C[C@@H]2C [compound 40, 7α,11β-dimethylandrolone] | – | – | 6.06 ± 0.49 | 80 | – | –
C[C@H]1C[C@]2(C)[C@@H](O)CC[C@H]2[C@H]2[C@H]1[C@H]1CCC(=O)C=C1C[C@@H]2C [compound 41, 7β,11β-dimethylandrolone] | – | – | 5.41 ± 0.24 | 42 | – | –
